Measurements: ChEMBL document CHEMBL1148191, “2-Hydroxymethyl-3,4-dihydroxy-6-methyl-pyrrolidine (6-deoxy-DMDP), an alkaloid beta-mannosidase inhibitor from seeds of Angylocalyx pynaertii” (J Nat Prod, 1993)
Active and inactive are the calls of the source. No cut-off for these calls is given here.

How the values were obtained:
Canavalia ensiformis = test: Inhibition of jack beans alpha-mannosidase
In short: (§1)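 Commercial arylglycosidases, with α-L-fucosidase from bovine kidney. Activity was measured colorimetrically as p-nitrophenol released from the matching p-nitrophenyl glycoside substrate.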

Saccharomyces cerevisiae = test: Inhibition of yeast alpha-glucosidase; in short: as §1
Prunus dulcis = test: Inhibition of almonds beta-glucosidase; in short: as §1
[1] = biological target: T1, Beta-galactosidase (Bos taurus) (UniProt Q58D55); test: Inhibition of bovine liver beta-galactosidase; in short: as §1
T1 sequence (whole entry): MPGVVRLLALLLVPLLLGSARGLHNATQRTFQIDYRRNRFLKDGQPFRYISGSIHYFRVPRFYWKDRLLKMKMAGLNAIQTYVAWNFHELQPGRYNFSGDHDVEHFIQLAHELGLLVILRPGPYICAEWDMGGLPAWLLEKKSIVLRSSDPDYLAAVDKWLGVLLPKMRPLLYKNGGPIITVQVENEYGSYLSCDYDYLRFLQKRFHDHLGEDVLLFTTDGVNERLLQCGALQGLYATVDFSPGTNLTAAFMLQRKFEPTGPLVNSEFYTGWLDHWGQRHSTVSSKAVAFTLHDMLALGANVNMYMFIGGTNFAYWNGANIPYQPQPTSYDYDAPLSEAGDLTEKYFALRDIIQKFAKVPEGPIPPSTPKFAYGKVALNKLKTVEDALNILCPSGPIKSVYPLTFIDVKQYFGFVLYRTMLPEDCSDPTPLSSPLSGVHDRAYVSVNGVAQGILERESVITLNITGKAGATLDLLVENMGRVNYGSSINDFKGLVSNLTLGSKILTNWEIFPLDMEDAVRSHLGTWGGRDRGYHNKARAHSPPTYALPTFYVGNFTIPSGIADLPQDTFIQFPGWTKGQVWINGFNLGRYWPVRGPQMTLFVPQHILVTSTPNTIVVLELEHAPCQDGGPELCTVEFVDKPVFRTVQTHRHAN

Aspergillus niger = test: Inhibition of Aspergillus niger alpha-galactosidase; in short: as §1
[2] = biological target: T2, Beta-mannosidase A (Aspergillus niger) (UniProt Q9UUZ3); test: Inhibition of Aspergillus niger beta-mannosidase at 380 uM
T2 sequence (whole entry): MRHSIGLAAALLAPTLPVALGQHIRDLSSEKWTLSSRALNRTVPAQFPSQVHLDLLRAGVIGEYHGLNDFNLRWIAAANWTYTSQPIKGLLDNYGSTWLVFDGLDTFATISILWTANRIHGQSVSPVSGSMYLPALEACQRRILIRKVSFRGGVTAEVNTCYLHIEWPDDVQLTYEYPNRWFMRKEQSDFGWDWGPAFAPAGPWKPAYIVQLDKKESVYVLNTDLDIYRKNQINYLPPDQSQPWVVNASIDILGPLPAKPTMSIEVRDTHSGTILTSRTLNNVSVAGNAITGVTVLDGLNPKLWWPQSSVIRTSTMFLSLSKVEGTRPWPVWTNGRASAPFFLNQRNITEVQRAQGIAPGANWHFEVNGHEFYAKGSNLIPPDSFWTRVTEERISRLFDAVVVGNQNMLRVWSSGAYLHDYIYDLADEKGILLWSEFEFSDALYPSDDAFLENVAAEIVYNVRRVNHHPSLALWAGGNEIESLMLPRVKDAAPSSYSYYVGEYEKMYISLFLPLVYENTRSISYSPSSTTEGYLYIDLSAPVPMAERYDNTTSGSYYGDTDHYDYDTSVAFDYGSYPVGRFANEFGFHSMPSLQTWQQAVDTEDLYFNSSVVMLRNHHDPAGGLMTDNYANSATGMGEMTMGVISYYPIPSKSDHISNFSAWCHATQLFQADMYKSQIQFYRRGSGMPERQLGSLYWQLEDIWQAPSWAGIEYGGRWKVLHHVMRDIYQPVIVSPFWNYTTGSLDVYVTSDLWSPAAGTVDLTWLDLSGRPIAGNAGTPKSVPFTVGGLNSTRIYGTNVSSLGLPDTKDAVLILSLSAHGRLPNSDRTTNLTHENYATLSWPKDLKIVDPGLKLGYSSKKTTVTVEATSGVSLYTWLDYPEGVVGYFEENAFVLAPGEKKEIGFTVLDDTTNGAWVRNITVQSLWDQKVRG
In short: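 β-Mannosidase was purified from Aspergillus niger. Activity was read colorimetrically as p-nitrophenol release from the p-nitrophenyl glycoside substrate, expressed relative to untreated enzyme over a range of inhibitor concentrations. Kinetics were analysed by Lineweaver-Burk plot.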

[3] = biological target: T3, Exo-1,4-beta-xylosidase xlnD (Aspergillus niger) (UniProt O00089); test: Inhibition of Aspergillus niger beta-xylosidase; in short: as §1
T3 sequence (whole entry): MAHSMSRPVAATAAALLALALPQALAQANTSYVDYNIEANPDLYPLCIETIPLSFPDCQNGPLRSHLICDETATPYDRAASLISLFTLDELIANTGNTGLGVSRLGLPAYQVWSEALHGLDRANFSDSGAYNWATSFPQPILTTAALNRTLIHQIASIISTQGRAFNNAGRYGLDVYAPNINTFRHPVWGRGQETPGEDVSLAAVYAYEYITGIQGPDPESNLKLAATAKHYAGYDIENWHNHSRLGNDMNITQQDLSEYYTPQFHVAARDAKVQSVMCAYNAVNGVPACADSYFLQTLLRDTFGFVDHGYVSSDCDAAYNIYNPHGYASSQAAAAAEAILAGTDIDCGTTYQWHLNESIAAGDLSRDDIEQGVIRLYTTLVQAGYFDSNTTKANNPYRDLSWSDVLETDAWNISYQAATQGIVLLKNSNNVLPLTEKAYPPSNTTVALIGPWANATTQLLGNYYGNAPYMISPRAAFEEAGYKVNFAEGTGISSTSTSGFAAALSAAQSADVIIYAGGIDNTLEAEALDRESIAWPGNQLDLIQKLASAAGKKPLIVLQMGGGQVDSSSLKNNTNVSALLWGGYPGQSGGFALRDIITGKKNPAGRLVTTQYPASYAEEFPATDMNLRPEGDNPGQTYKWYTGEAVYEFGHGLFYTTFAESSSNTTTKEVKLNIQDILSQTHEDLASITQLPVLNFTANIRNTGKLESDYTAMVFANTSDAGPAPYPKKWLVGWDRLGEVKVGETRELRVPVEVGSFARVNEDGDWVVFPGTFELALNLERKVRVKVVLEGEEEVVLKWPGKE

O[C@H]1[C@H]2[C@H](O)CCCN2C[C@H]1O
Activity (Canavalia ensiformis): Active

OC[C@H]1N[C@H](CO)[C@@H](O)[C@@H]1O
Activity (Saccharomyces cerevisiae): Active
Activity (Prunus dulcis): Active

OC[C@H]1NC[C@@H](O)[C@@H]1O
Activity (Saccharomyces cerevisiae): Active
Activity (Prunus dulcis): Active

OC[C@H]1NC[C@@H](O)[C@@H](O)[C@@H]1O
Activity (Canavalia ensiformis): Active

C[C@H]1N[C@H](CO)[C@@H](O)[C@@H]1O
Activity [1]: Active
Activity (Aspergillus niger): inactive
inhibition [2]: 50%
Activity (Saccharomyces cerevisiae): inactive
Activity (Canavalia ensiformis): inactive
Activity [3]: inactive
Activity (Prunus dulcis): inactive
